Screens: PubChem, Johns Hopkins Ion Channel Center
Hits are enriched below; roughly 3.5% of the tested compounds scored in any of these assays.
MrgX1 ag: agonists of human MrgX1 receptor; Q96LB2; MrgX1-HEK293 cells, Fluo-4 calcium fluorescence, agonist mode; active compounds read high; B-score at 10 µM; 310,000 compounds, 0.44% hits; AID 588627;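 active = calcium response B-score plate-corrected fluorescence ratio at least 3 library SD, with starting fluorescence B-score inside 5 SD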
Target sequence (Q96LB2 whole entry, looked up): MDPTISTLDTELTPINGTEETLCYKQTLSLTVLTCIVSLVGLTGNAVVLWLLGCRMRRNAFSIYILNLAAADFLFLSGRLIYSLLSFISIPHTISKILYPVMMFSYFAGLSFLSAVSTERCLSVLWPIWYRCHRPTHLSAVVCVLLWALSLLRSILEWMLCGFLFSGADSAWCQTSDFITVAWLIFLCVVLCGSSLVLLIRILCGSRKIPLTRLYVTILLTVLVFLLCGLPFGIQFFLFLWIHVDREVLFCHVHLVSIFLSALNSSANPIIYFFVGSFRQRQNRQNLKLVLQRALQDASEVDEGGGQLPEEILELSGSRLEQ
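System – MrgX1-expressing HEK293 cells · Incubation – cells plated overnight, dye loaded 0.5 h 37 °C, 0.5 h room temperature · Technique – kinetic Fluo-4 NW fluorescence of intracellular calcium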
RGS4 block: inhibitors of human RGS4. P49798. 310,000 compounds, 0.45% hits. AID 463165. HEK293 M3R/RGS4 inducible, Fluo-4 calcium flux; active compounds read high; triggered by carbachol at its EC20. B-score at 10 µM;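 active = B-score, a plate-corrected calcium signal, over three deviations above library mean, with baseline fluorescence within five deviations of library mean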;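 note: RGS4 expression induced by doxycycline in cells with stable M3 receptor; B-score is computed from the integrated fluorescence ratio over baseline after carbachol; higher B-score means a larger calcium signal and so more RGS4 inhibition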
RGS4 act: potentiators or activators of RGS4; HEK293 M3R/inducible RGS4, carbachol calcium flux Fluo4; active compounds read low; B-score at 10 µM; 310,000 compounds, 0.92% hits; AID 463111;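 active = B-score of the integrated calcium signal more than 4 SD below the library mean, with starting fluorescence not abnormally high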;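 note: negative B-score means reduced calcium response which marks RGS4 activation or potentiation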
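test system = M3R-expressing HEK293 line, RGS4 induced by doxycycline | probe or stimulus = carbachol at ECmax as muscarinic agonist stimulus | timing = dye loading 30 min 37 °C, buffer rest 30 min RT | signal = calcium dye Fluo4 fluorescence | evaluation = B score from integrated fluorescence ratio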
MrgX1 antagonist: antagonists of human MrgX1 receptor. Q96LB2. MRGX1-HEK293 calcium flux, Fluo-4, BAM8-22 antagonism; active compounds read low. B-score at 10 µM. 310,000 compounds, 1.3% hits. AID 588676;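 active = calcium-response B-score plate-corrected more than 3 library SD below zero, starting fluorescence within 5 deviations, no agonist response on first addition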;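 note: peak minus trough fluorescence over baseline after final BAM8-22 challenge near maximal dose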
MrgX1 allo act: human MrgX1 positive allosteric modulation, primary screen. AID 588675. MrgX1-HEK293, Fluo-4 calcium flux, FDSS; active compounds read high. B-score at 10 µM. 310,000 compounds, 0.63% hits;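 active = plate-corrected calcium response at least 3 library SD above typical, normal starting fluorescence, not activating the receptor alone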;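 note: compound read alongside a low EC10 to EC30 dose of BAM8-22 agonist; peak minus trough fluorescence over baseline measured at the second addition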
RGS4 inh valid: validation of RGS4 inhibitors | shares compounds with RGS4 block | HEK293 M3R/RGS4, carbachol calcium Fluo-4 fluorescence; carbachol added at its EC20; 0 = buffer wells, 100 = carbachol control | calcium response, % at 10 µM | 1,700 compounds, 65% hits | AID 492999;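 active = duplicate-averaged calcium response above the buffer-only control mean plus 5 SD of those controls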;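 note: integrated fluorescence ratio F max minus min over baseline F0; higher response in RGS4-induced cells means RGS4 inhibition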
RGS4 uninduced: checks RGS4 inhibitor effects in non-induced HEK293 M3R cells; shares compounds with RGS4 block; carbachol calcium Fluo-4; submaximal (EC20) carbachol stimulus; buffer wells 0%, carbachol control wells 100%; activity (percent), % at 10 µM; 1,900 compounds, 20% hits; call rule not given here;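 note: RGS4 induction absent so cells express M3R without RGS4; higher means more calcium signal and flags a non-specific hit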
RGS4 inh ctr2: second counter-screen for RGS4 inhibitors: non-induced cells without carbachol; shares compounds with RGS4 block; HEK293 M3R/RGS4 non-induced, Fluo-4 calcium, no carbachol; normalised: buffer wells 0%, carbachol wells 100%; calcium response (agonist-mode artifact), % at 10 µM; 1,900 compounds, 22% hits; AID 493001;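 active = duplicate-averaged calcium rise in uninduced cells above buffer wells' mean plus 5 SD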
Hits are given with their value; n = inactive; x = no result given.

SMILES | MrgX1 ag | RGS4 block | RGS4 act | MrgX1 antagonist | MrgX1 allo act | RGS4 inh valid | RGS4 uninduced | RGS4 inh ctr2
COc1cccc(-c2csc(NC3OC(=O)c4c3ccc(OC)c4OC)n2)c1 (configuration not stated) | n | n | n | n | n | x | n | n
COc1ccc(C(C[N+](=O)[O-])c2c(-c3ccccc3)cc3ccccn23)c(OC)c1 (configuration not stated) | 54 | n | n | n | n | n | n | 20%
Cc1ccc(-c2ccc(/C=C3\C(=O)ON=C3c3ccccc3)o2)c([N+](=O)[O-])c1 | n | 12 | n | -6.3 | n | n | n | 14%
CCc1nnc(NC(=O)c2cc(-c3ccncc3)nc3ccccc23)s1 | n | 4.9 | n | n | n | 18% | n | n
COc1ccccc1OCCNC(=O)C(CCSC)NS(=O)(=O)c1ccccc1F (configuration not stated) | n | n | n | n | n | x | x | x
Cc1ccc(C(=O)Nc2ccccc2N2CCCC2)cc1 | n | n | n | n | n | x | x | x
O=c1[nH]c2ccc(Br)cc2c(-c2ccccc2)c1CN1CCOCC1 | n | 7.52 | n | n | n | 19.0% | 48.5% | n
O=C(COc1ccccc1)N=C1SC2CS(=O)(=O)CC2N1CCc1ccccc1 (configuration not stated) | n | n | n | n | n | x | x | x
COc1cc(C=O)ccc1Oc1nnnn1-c1ccc(C(N)=O)cc1 | n | n | n | n | n | x | x | x
Cc1ccc(/C=C2/NC(=O)N(Cc3ccc(Br)cc3)C2=O)o1 | n | n | n | n | n | n | n | 22%
CSCc1ccc(C(=O)NCc2ccccc2)cc1 | n | n | n | n | n | x | x | x
O=C(Cc1ccc([N+](=O)[O-])cc1)Nc1ccc(O)cc1C(=O)O | n | n | n | n | n | x | x | x
CCn1c2ccccc2c2cc(/C=N/NC(=O)c3ccc(O)cc3)ccc21 | n | n | n | -6.27 | n | x | n | n
CCC1C(=O)C(CC)C(c2ccccc2)NC1c1ccccc1 (configuration not stated) | n | n | n | n | n | x | x | x
CCOc1c(Cl)cc(CNc2ccc(S(N)(=O)=O)cc2)cc1OC | n | n | n | n | n | x | x | x
CN(C)C1(CNC(=O)Nc2ccccc2)CCCCC1 | n | 4.67 | n | n | n | n | n | n
COc1ccc(NC(=O)OCCN2CCN(Cc3ccccc3)CCC2=O)cc1 | n | n | n | n | n | x | x | x
CCCN(CC(=O)Nc1ccc(F)c(F)c1F)C(=O)CCc1nc2ccccc2c(=O)[nH]1 | n | n | n | n | n | x | x | x
COc1ccc2cc(S(=O)(=O)N3CCOCC3)ccc2c1 | n | n | n | n | n | x | x | x
COC(=O)c1cc(=O)n(-c2ccccc2)c(=Nc2ccccc2)s1 | n | 8.1 | n | n | n | 19% | n | n
CCc1cccc(CC)c1NC(=S)NCCc1c(C)[nH]c2ccccc12 | n | 6.23 | n | n | n | 21.5% | n | n
NC(=O)CC(NC(=O)c1cccc(Br)c1)c1ccc(NC2CCN(Cc3ccccc3)CC2)c([N+](=O)[O-])c1 (configuration not stated) | n | n | n | n | n | x | x | x
Cc1cccc(NC(=O)C(=O)NCC2CCCN2S(=O)(=O)c2ccccc2)c1 (configuration not stated) | n | n | n | n | n | x | x | x
Cc1ccc(C(C2=C(O)CC(C)(C)CC2=O)C2C(=O)CC(C)(C)CC2=O)s1 (configuration not stated) | n | 14 | n | n | n | 35% | 44% | n
CC(C)(C)Sc1ccc(/C=N/O)cc1[N+](=O)[O-] | n | 6.8 | n | n | n | 10% | n | n
